The source made the active and inactive calls. The rule behind the calls is not given here.
Legend:
Trypanosoma brucei = assay: Inhibition of Trypanosoma brucei PTR1 at 50 uM using H2B as substrate preincubated for 10 mins followed by NADPH addition and measured up to 50 mins relative to control; conditions: time min <=60
[1] = tested on: Trypanosoma brucei brucei; assay: Antitrypanosomal activity against bloodstream form of trypanosoma brucei brucei 427 assessed as reduction in parasitic growth after 72 hrs by resazurin staining based fluorescence assay; format: functional, organism-based
Method in brief: (§1)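 T. brucei bloodstream forms in a modified resazurin-based growth assay. EC50 (concentration inhibiting growth by 50%) obtained by nonlinear regression. Combination wells contained 4 μM MTX (methotrexate); single-agent MTX was run at 4 μM. Single-concentration tests used 10, 1 or 0.1 μM of test compound.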

[2] = tested on: Trypanosoma brucei brucei; assay: Antitrypanosomal activity against bloodstream form of trypanosoma brucei brucei 427 assessed as potentiation index at 0.1 uM after 72 hrs in presence of MTX by resazurin staining based fluorescence assay; format: functional
Method in brief: (§2)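 Synergy index taken as the activity of test compound plus 4 μM MTX, divided by the summed activities of test compound alone and 4 μM MTX alone. Resazurin-based assay on T. brucei bloodstream forms.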

[3] = tested on: Trypanosoma brucei brucei; assay: Antitrypanosomal activity against bloodstream form of trypanosoma brucei brucei 427 assessed as inhibition of parasitic growth at 0.1 uM after 72 hrs by resazurin staining based fluorescence assay relative to control; format: functional, organism-based; method in brief: as §1
[4] = tested on: Trypanosoma brucei brucei; assay: Antitrypanosomal activity against bloodstream form of trypanosoma brucei brucei 427 assessed as inhibition of parasitic growth at 0.1 uM after 72 hrs in presence of MTX by resazurin staining based fluorescence assay relative to control; format: functional; conditions: read-out: GI; method in brief: as §1
Pteridine reductase 1 = biological target: T1, Pteridine reductase 1 (Leishmania major, UniProt Q01782); assay: Inhibition of Leishmania major PTR1 using H2B as substrate preincubated for 10 mins followed by NADPH addition and measured up to 50 mins relative to control
T1 sequence (Q01782 whole entry): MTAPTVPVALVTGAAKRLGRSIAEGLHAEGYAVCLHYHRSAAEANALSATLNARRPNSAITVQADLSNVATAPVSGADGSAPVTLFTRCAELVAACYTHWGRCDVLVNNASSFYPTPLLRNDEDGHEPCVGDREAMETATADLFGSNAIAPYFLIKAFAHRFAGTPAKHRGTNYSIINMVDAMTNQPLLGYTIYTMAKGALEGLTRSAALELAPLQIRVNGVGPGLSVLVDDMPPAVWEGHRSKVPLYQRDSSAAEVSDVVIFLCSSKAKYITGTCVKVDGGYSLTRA
Method in brief: (§3)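 Purified recombinant LmPTR1 or TbPTR1 in a coupled enzyme assay. Nine-point dose response from 0.5 to 100 μM. IC50, pIC50 and Hill slope from a 4-parameter logistic fit. Ki derived by the competitive model Ki = IC50/((S/Km)+1).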

[5] = Selectivity ratio Ki for inhibition of inhibition of Leishmania major PTR1 to Ki for inhibition of Trypanosoma brucei PTR1
Method in brief: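 Ki values for LmPTR1 and TbPTR1, each calculated from the coupled-assay IC50 with the competitive model Ki = IC50/((S/Km)+1).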

[6] = Inhibition of Trypanosoma brucei PTR1 using H2B as substrate preincubated for 10 mins followed by NADPH addition and measured up to 50 mins relative to control; method in brief: as §3
[7] = tested on: Trypanosoma brucei brucei; assay: Antitrypanosomal activity against bloodstream form of trypanosoma brucei brucei 427 assessed as inhibition of parasitic growth at 1 uM after 72 hrs by resazurin staining based fluorescence assay relative to control; format: functional, organism-based; method in brief: as §1
[8] = tested on: Trypanosoma brucei brucei; assay: Antitrypanosomal activity against bloodstream form of trypanosoma brucei brucei 427 assessed as inhibition of parasitic growth at 1 uM after 72 hrs in presence of MTX by resazurin staining based fluorescence assay relative to control; format: functional; conditions: read-out: GI; method in brief: as §1
[9] = Cytotoxicity against human THP-1 cells assessed as reduction in cell viability by MTT assay; format: cell-based
[10] = tested on: Trypanosoma brucei brucei; assay: Antitrypanosomal activity against bloodstream form of trypanosoma brucei brucei 427 assessed as inhibition of parasitic growth at 10 uM after 72 hrs by resazurin staining based fluorescence assay relative to control; format: functional; method in brief: as §1
[11] = tested on: Trypanosoma brucei brucei; assay: Antitrypanosomal activity against bloodstream form of trypanosoma brucei brucei 427 assessed as potentiation index at 1 uM after 72 hrs in presence of MTX by resazurin staining based fluorescence assay; format: functional; method in brief: as §2
[12] = Cytotoxicity against human A549 cells assessed as reduction in cell viability by Cell Titer-Glo assay; format: cell-based
Method in brief: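 A549 cells from DSMZ, grown in DMEM with 10% v/v FCS, 100 μg/mL streptomycin and 100 U/mL penicillin G. Viability read by CellTiter-Glo luminescence of cellular ATP, which scales with cell number. GI50 reported.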

hERG (KCNH2) = hERG (KCNH2) (Homo sapiens, UniProt Q12809); assay: Inhibition of human ERG at 10 uM by fluorescence polarization assay relative to control
Method in brief: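 hERG inhibition measured by fluorescence polarization (Predictor hERG assay), with compound at 10 μM.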

[13] = tested on: Trypanosoma brucei brucei; assay: Antitrypanosomal activity against bloodstream form of trypanosoma brucei brucei 427 assessed as inhibition of parasitic growth at 10 uM after 72 hrs in presence of MTX by resazurin staining based fluorescence assay relative to control; format: functional; conditions: for inhibition of growth at 10 µM: read-out: GI; method in brief: as §1
[14] = tested on: Trypanosoma brucei brucei; assay: Antitrypanosomal activity against bloodstream form of trypanosoma brucei brucei 427 assessed as potentiation index at 10 uM after 72 hrs in presence of MTX by resazurin staining based fluorescence assay; format: functional; method in brief: as §2
CYP2D6 = CYP2D6 (Homo sapiens, UniProt P10635); assay: Inhibition of CYP2D6 (unknown origin) at 10 uM by P450-Glo assay relative to control; format: ADME
Method in brief: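 CYP2D6 inhibition measured in the P450-Glo luminescent platform, with compound at 10 μM.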

[15] = tested on: Trypanosoma brucei brucei; assay: Antitrypanosomal activity against bloodstream form of trypanosoma brucei brucei 427 assessed as inhibition of parasitic growth at 4 uM after 72 hrs in presence of MTX by resazurin staining based fluorescence assay relative to control; format: functional; conditions: read-out: GI; method in brief: as §1
[16] = Trypanosoma brucei, 427, 72 h, read-out: IC50

Sequence of CYP2D6 (P10635 whole entry): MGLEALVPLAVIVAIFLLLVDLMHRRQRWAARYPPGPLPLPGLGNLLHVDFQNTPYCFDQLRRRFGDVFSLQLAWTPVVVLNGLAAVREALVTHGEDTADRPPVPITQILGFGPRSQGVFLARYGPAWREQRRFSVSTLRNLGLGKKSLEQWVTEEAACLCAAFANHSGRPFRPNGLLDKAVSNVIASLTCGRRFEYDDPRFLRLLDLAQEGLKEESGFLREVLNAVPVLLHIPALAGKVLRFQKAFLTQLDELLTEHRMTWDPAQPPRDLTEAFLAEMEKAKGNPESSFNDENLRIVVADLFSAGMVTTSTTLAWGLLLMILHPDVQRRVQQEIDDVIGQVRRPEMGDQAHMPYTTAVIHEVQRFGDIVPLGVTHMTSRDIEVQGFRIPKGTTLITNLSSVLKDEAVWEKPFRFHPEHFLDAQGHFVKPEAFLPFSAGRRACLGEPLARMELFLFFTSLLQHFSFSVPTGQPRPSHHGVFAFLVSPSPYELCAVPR
Sequence of hERG (KCNH2) (Q12809 whole entry): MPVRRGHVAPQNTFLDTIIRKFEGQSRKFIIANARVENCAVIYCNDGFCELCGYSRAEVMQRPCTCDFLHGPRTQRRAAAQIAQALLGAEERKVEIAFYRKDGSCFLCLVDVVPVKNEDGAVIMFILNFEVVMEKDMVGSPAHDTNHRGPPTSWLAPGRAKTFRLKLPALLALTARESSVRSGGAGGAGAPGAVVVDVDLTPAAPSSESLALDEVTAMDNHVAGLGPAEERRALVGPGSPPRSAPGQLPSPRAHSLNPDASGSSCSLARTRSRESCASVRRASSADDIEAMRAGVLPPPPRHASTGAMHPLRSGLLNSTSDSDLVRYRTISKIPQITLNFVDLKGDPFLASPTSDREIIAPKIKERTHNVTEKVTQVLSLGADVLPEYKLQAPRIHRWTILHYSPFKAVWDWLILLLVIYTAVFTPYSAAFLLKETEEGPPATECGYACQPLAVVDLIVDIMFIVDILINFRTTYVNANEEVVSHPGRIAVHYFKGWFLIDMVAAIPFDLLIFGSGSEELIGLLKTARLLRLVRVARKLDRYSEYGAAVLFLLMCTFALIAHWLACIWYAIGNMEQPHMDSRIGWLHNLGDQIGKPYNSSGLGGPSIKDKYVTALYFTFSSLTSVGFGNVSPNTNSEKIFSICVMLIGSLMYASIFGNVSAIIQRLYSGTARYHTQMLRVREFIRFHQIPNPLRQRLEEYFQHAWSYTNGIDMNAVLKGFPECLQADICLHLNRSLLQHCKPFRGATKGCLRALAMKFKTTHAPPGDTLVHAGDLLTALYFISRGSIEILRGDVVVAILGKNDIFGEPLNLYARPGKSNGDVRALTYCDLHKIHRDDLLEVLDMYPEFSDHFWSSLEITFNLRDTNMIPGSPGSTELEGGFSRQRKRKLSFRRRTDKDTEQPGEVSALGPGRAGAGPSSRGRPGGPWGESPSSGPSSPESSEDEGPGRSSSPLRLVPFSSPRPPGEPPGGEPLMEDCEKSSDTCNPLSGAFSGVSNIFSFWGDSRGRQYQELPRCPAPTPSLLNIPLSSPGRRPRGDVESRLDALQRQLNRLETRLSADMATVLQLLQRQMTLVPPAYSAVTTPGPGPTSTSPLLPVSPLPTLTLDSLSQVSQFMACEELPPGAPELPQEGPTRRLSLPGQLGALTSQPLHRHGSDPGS

Compound	inhibition (Trypanosoma brucei) [%]	IC50 [1, 16] [µM]	Activity_index [2]	growth inhibition (GI) [3]	inhibition of growth at 0.1 µM [4] [%]	Ki (Pteridine reductase 1) [µM]	Ki ([6]; read-out: Ki) [µM]	IC50 [1]	inhibition of growth at 10 µM [13] [%]	Activity_index [14]	growth inhibition (GI) [10]	further results
Cl.Fc1ccc(N(CCNCCCc2ccccc2)c2ccc(F)cc2)cc1	> 85	2.45	1.1	inactive	46	> 100	2.2					IC50 (Pteridine reductase 1): > 100 µM; Ratio Ki [5]: > 45
Nc1cc(NCc2ccc(-c3ccccc3)cc2)nc(N)n1		3.7				15.3	0.2					growth inhibition (GI) [7]: Active; inhibition of growth at 1 µM [8]: 49%; CC50 [9]: < 25 µM; inhibition of growth at 10 µM ([10]; read-out: GI): > 80%; Activity_index [11]: 2.3; GI50 [12]: 28.6 µM
O=C1CCCCCNCc2ccc(cc2)CNCCCCCC(=O)N(Cc2ccccc2)CCCCCCCCN1Cc1ccccc1	> 85	0.61	1.4	inactive	43	> 100	1.7					IC50 (Pteridine reductase 1): > 100 µM
Nc1nc(NCc2ccccc2)cc(NCc2ccccc2)n1						> 100						inhibition at 10 µM (hERG (KCNH2)): > 50%; Ki [6]: Not Active
Nc1cc(NCc2ccc(F)cc2)nc(N)n1						> 100	1.1	Not Active	37	1.8	inactive	inhibition at 10 µM (hERG (KCNH2)): > 50%; inhibition at 10 µM (CYP2D6): 30%
NCCCCCCN1CC[C@H]2COc3ccccc3[C@H]21	> 85					> 100	1.6	Not Active	51	1.3	inactive	IC50 (Pteridine reductase 1): > 100 µM; Ratio Ki [5]: > 62.5
CN(Cc1cnc2nc(N)nc(N)c2n1)c1ccc(C(=O)N[C@@H](CCC(=O)O)C(=O)O)cc1 [METHOTREXATE]												inhibition of growth at 4 µM [15]: 19%
Cn1cnc2c(N)nc(CCc3ccccc3)nc21	> 85					12	4.9	Not Active	56	1.7		
4-(4-Methoxybenzylamino)2,6-diaminopyrimidine											inactive	growth inhibition (GI) [13]: 41%; Activity index [14]: 2.2
O=C1CCCCCNCc2ccc(cc2)Cc2ccc(cc2)CNCCCCCC(=O)N(Cc2ccccc2)CCCCCCCCN1Cc1ccccc1	> 85	0.58	1.1	inactive	42	14.8	2.7					
O=C1CCCCCNCc2ccc(cc2)-c2ccc(cc2)CNCCCCCC(=O)N(Cc2ccccc2)CCCCCCCCN1Cc1ccccc1	> 85	0.56	1.2	inactive	41	19.2	1.6					
Nc1cc(OCc2ccccc2)nc(N)n1	> 85					> 100	0.6	Not Active	36	1.9	inactive	inhibition at 10 µM (hERG (KCNH2)): < 30%; CC50 [9]: > 60 µM; IC50 (Pteridine reductase 1): > 100 µM; Ratio Ki [5]: > 167; GI50 [12]: > 60 µM; inhibition at 10 µM (CYP2D6): < 30%
Nc1cc(NCc2ccccc2)nc(N)n1						> 100	3.4	Not Active	24	1.3	inactive	inhibition at 10 µM (hERG (KCNH2)): > 50%; inhibition at 10 µM (CYP2D6): 30%
Oc1ccc(-c2ccc(-c3cc(O)cc(O)c3)c(-c3ccccc3)c2)cc1	> 85					5.7	> 100					IC50 [6]: > 100 µM
COc1ccccc1CNCc1ccc(CNCCCCCCCCCCCCNCc2ccc(CNCc3ccccc3OC)cc2)cc1	> 85	0.27	1.1	inactive	46	37.2	0.2					Ratio Ki [5]: 186
COc1ccc(COc2cc(N)nc(N)n2)cc1						> 100	0.8	Not Active	42	2.2	inactive	
